Source: PubChem BioAssay (Johns Hopkins Ion Channel Center)
An excerpt weighted towards active compounds, which were near 3.7% of everything screened.
hERG protect – hERG rescue from dofetilide block, primary screen, cell-based, CHO-hERG, FluxOR thallium flux, dofetilide IC70; Voltage-gated inwardly rectifying potassium channel KCNH2 (Homo sapiens), Q12809; 310,000 tested, 0.51% active; dofetilide IC70 present; AID 1511, 2009; activation (rescue from dofetilide block), less the hit threshold, % at 10 µM;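 active = activation above the mean of controls blocked by dofetilide plus 5 SD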;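 also: thallium influx through hERG after potassium depolarization seen as dye fluorescence rise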
KCNQ1 block – inhibitors of human KCNQ1 channel, primary screen, cell-based, thallium flux, high-throughput | Potassium voltage-gated channel subfamily KQT member 1 (Homo sapiens), P51787 | CHO-K1 KCNQ1, FluxOR thallium flux fluorescence; stronger effect = higher value | B-score at 10 µM | 310,000 tested, 1.3% active | AID 2642, 2010;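 active = compounds whose thallium flux B-score, printed positive for inhibition, exceeds three library SD while starting fluorescence stays within three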;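 also: channel opened by potassium depolarization with thallium stimulus after 20 min compound exposure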
KCNQ1 act – potentiators or activators of KCNQ1 channel, primary screen, cell-based, thallium flux, high-throughput; Potassium voltage-gated channel subfamily KQT member 1 (Homo sapiens), P51787; 310,000 tested, 0.35% active; B-score at 10 µM; AID 2648, 2010; CHO-K1 KCNQ1, thallium flux FluxOR fluorescence; stronger effect = higher value;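 active = fluorescence ratio B-score, a plate-corrected score, at least three library SD, with initial intensity B-score within 5 SD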
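Assay system: stable KCNQ1 CHO-K1 line; medium: assay buffer, equal DMSO in all wells; timing: 90 min dye loading and 20 min compound exposure, both at room temperature; technique: kinetic FluxOR thallium fluorescence, 10-s 1-Hz baseline, 110-s post-stimulus read; read-out basis: B score of baseline-normalized fluorescence ratio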
Kir21 inh – inhibitors of mouse Kir2.1 inward-rectifier potassium channel. 310,000 tested, 0.85% active. HEK293-Kir2.1, FluxOR thallium flux fluorescence; stronger effect = lower value. B-score at 10 µM. AID 1672, 2009. Inward rectifier potassium channel 2 (Mus musculus), P35561;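 active = fluorescence ratio B-score at or below minus 3 SD of library scores, with starting-brightness B-score within 2 SD, cut at about -4.2 in these data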;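 also: channel flux triggered by added potassium and thallium sulfate stimulus; B-score of peak minus minimum fluorescence over baseline after thallium stimulus; more negative B-score means stronger Kir2.1 block with less thallium influx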
KCNK9 inh – KCNK9 potassium channel inhibitors, primary screen, HEK293 cells, thallium flux. Potassium channel subfamily K member 9 (Homo sapiens), Q9NPC2. FluxOR thallium flux fluorescence; stronger effect = lower value. B-score at 10 µM. 310,000 tested, 1.2% active. AID 488922, 2010;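 active = ratio B-score over 3 SD below the library mean, with starting fluorescence within 5 SD of its mean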;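 also: negative B-score means less thallium flux so channel inhibition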
KCNK3 inh – human KCNK3 channel inhibitors, primary screen, CHO cells, FluxOR thallium flux, B-score. B-score at 10 µM. 340,000 tested, 0.84% active. FluxOR fluorescence; stronger effect = lower value. AID 602410, 2012. Potassium channel subfamily K member 3 (Homo sapiens), O14649;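 active = B-score under library mean minus 4 SD, starting fluorescence ratio at most library mean plus 5 SD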;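 also: more negative B-score means stronger inhibition of thallium flux through KCNK3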
An asterisk follows results filed as active; i = inactive; . = no result shown.

SMILES	hERG protect	KCNQ1 block	KCNQ1 act	Kir21 inh	KCNK9 inh	KCNK3 inh
Cc1ccc(CNCC(O)(c2ccccc2)c2ccc(F)cc2)cc1 (configuration not stated)	-14	i	i	-8.9*	i	i
CC(=O)c1ccc(S(=O)(=O)N2CCC3(CC2)CC(=O)c2ccccc2O3)cc1	-7	i	i	0.24	i	i
CCCCOc1ccc(C(=O)N/N=C/c2ccc(OCCN3CCCCC3)c(OC)c2)cc1	-15	6*	i	-3.1	i	i
O=c1sc2ccccc2n1COc1ccccc1	.	.	.	.	.	i
C#CCNC(=O)C1=C[C@@H](c2cn(C(C)=O)c3ccccc23)C[C@@H](OCc2ccc(CO)cc2)O1	-8	i	i	-0.4	i	i
Fc1ccc(COc2ccc(Br)cc2CNCc2ccncc2)cc1	-19	i	i	-4.4*	i	i
NNc1nc(Nc2ccc([N+](=O)[O-])cc2)nc(N2CCCCCC2)n1	-5	6*	i	-0.97	i	i
COc1ccc(CC(=O)Nc2ccccc2N2CCCC2)cc1OC	-5	i	i	-4.5*	i	i
N#Cc1c(N2CCCC2)nc(N)c2c(N)nc(N3CCCC3)cc12	-1	i	i	-0.17	i	i
COc1ccc(C(=O)C/C(=C\C(=O)c2ccc(C)cc2)c2ccccc2)cc1	-13	6*	i	-1.5	i	i
CN1CCS/C1=C/C=C1\SC(=S)N(CC(=O)O)C1=O	-32	14*	i	-12	i	i
Oc1ccccc1-c1nc(NC2CCCC2)c2ccccc2n1	-8	i	i	1.2	i	i
COC(=O)c1ccc(COc2ccccc2/C=C(\C#N)C(=O)Nc2ccc(C)cc2C)cc1	-4	i	i	-0.17	-7.1*	i
CCOC(=O)c1c(-c2ccccc2)c2cc(OC)ccc2n1CCCN(C)C	-5	i	i	-7*	i	i
N#CC1=C(N)NC(SCC(=O)c2ccc(Cl)cc2)=C(C#N)C12CCCC2	-27	7*	i	-1.6	i	i
CC1CCC(NC(=O)C(C)N2C(=O)C3CCCCC3C2=O)CC1 (configuration not stated)	.	.	.	.	.	i
O=C(COC(=O)c1ccc(Cl)nc1)Nc1ccc(N2CCCCC2)cc1	.	.	.	.	.	i
O=C(NCC1CCN(S(=O)(=O)c2ccccc2)CC1)Nc1ccccc1	-9	i	i	0.82	i	i
COc1cc(OC)cc(-c2nnc(Nc3nc4c(F)cccc4s3)o2)c1	5.9*	i	22*	-0.41	i	i
Cc1sc(NC(=O)C2CSC3(C)CCC(=O)N23)nc1-c1ccccc1 (configuration not stated)	-10	i	i	-1.6	i	i
Cc1ccc(C(C)C)c(OCC(O)CN(C)Cc2ccccc2)c1 (configuration not stated)	-13	i	i	-9.7*	i	i
O=C(O)CN1C(=O)C(=O)N(Cc2ccc(C(F)(F)F)cc2)C1=O	5.4*	i	i	0.12	i	i
COc1ccc(CC(=O)OCc2cc(=O)n3cc(Br)ccc3n2)cc1OC	-4	i	i	1.1	i	i
COc1ccccc1CCNC(=O)Nc1cccc([N+](=O)[O-])c1	-4	6*	i	-0.38	i	i
O=C(CCSCc1ccccc1F)NCc1ccc(F)cc1	-5	i	i	1.3	i	i
O=[N+]([O-])c1ccc2nccn2c1	-12	i	i	1.1	i	i
COc1cccc(OCC(=O)NNC(=O)C(=O)Nc2cccc(C)c2)c1	17*	i	21*	-2	i	i
